# This is a sample that favours compounds with a hit; in the whole collection about 4.3% have one here.
# CHO parental Ca – counter-screen for OX1R antagonists: effect in parental CHO cells; parental CHO-K1, ATP-induced calcium, Fluo-8 fluorescence; AID 463079; inhibition, % at 5.6 µM; hit rate 0.63% among 330,000;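 active = inhibition above that plate's mean sample inhibition plus 3 SD, cut at about 26% in these data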;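 note: 0% = ATP-challenged DMSO wells and 100% = DMSO wells without ATP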
#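 Material: parental CHO cells / Compound: single nominal dose of 5.6 µM per compound / Signal: Fluo-8 fluorescence / Replicates: singlicate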
# TAAR1 agonist – human TAAR1 agonism | activation, % at 3 µM | Q96RJ0 | CHO RD-HGA16 TAAR1, Fluo-8 calcium fluorescence; vehicle wells 0%, saturating PEA agonist 100% | hit rate 0.99% among 360,000;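 active = activation above the mean activation of all test compounds in the run plus 3 SD, cut at about 38% in these data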
# Target sequence (Q96RJ0 whole entry, looked up): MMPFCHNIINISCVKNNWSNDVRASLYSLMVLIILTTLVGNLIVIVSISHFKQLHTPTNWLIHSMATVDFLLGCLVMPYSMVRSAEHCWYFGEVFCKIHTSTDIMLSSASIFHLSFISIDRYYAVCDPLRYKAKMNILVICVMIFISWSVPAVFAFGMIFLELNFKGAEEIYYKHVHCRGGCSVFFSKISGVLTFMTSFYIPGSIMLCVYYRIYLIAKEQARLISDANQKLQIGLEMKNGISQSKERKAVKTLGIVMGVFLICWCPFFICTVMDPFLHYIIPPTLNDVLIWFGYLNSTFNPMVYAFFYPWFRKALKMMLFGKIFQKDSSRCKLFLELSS
#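 Test system: RD-HGA16 (CHO) cells co-expressing Gα16 and hTAAR1; dosing: one-point dosing at 3 µM (nominal); timing: 17-24 h seeding, 75 min 37 °C dye, 30 min RT; signal: kinetic Fluo-8 calcium fluorescence; read-out basis: % activation relative to PEA EC100 response; controls: DMSO and PEA EC100; replicates: n 1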
# TAAR1 antagonist – antagonists of human TAAR1; Q96RJ0; CHO RD-HGA16 TAAR1, Fluo-8 calcium fluorescence, antagonist; inhibition, % at 3 µM; hit rate 1.5% among 360,000; AID 624466;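 active = inhibition above a per-plate cutoff, the mean inhibition of test compounds on that plate plus 3 SD, cut at about 49% in these data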;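 note: 0% = DMSO plus EC80 beta-PEA response and 100% = DMSO alone without agonist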
#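 Material: CHO RD-HGA16 cells bearing hTAAR1; compound dosing: one-point dosing, 3 µM nominal final; schedule: dye loading 75 min at 37 °C, then 30 min room temperature; measured by: calcium fluorescence with Fluo-8; control set: vehicle and agonist controls; replication: n of 1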
# OX1R antag-1 – blocks the human orexin 1 receptor. O43613. OX1R-expressing cells, FRET antagonist read-out. inhibition, % at 6.6 µM. hit rate 1.8% among 330,000; in the data active = inhibition mostly above about 38%, no sharp cut-off; inactive = mostly below about 40%;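 note: 0% = agonist challenge alone and 100% = reference antagonist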
# GalR3 antag – human GalR3 antagonism; AID 651719; HEK293 GalR3-CNG cAMP membrane potential fluorescence; galR3 body fused to GalR1 C-terminus; hit rate 0.44% among 360,000; inhibition, % at 3 µM;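 active = inhibition above the screen-wide average plus 3 SD, cut at about 13% in these data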;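 note: forskolin and galanin both at EC90 stimulate the cells; cAMP rise reported by CNG channel membrane potential dye signal; 0% = forskolin plus galanin with DMSO and 100% = forskolin alone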
# Target sequence (O60755 1-299 limits assumed): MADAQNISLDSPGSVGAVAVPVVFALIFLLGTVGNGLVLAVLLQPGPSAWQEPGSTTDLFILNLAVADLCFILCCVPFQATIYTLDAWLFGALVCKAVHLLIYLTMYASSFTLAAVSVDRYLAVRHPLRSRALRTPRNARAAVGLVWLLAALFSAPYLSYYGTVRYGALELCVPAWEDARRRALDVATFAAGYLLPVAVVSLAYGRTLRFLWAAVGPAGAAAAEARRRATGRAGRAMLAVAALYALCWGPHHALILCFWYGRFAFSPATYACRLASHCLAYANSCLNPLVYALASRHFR
# OX1R antag-2 – blocks the human orexin 1 receptor | O43613 | CHO/OX1R cells, Fluo-8 calcium fluorescence, orexin A | inhibition, % at 5 µM | hit rate 0.43% among 330,000;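 active = inhibition above its plate's threshold, mean inhibition of all tested compounds on the plate plus 3 SD, cut at about 37% in these data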;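 note: 0% = orexin A challenge wells and 100% = SB-334867-A antagonist wells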
# TAAR1 ag conf – human TAAR1 agonism, confirmed; shares compounds with TAAR1 agonist; CHO RD-HGA16 TAAR1, Fluo-8 calcium fluorescence; scaled: DMSO 0%, maximal phenethylamine 100%; activation, % at 3 µM; hit rate 82% among 2,400;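 active = activation above a cutoff set at the run's mean compound activation plus 3 SD, cut at about 39% in these data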
# Ga16 ag counter – nonselective agonism, TAAR1 counter-screen; activation, % at 3 µM; shares compounds with TAAR1 agonist; hit rate 50% among 2,400; CHO-Ga16 parental, Fluo-8 calcium fluorescence; normalized to maximal ATP response, DMSO zero;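 active = activation above the run cutoff, the mean activation over all tested wells plus 3 SD, cut at about 12% in these data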;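 note: 0% = DMSO wells and 100% = maximal ATP response on the peak over basal ratio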
# TAAR1 desensitize – TAAR1 response desensitization, agonist counter-screen. shares compounds with TAAR1 agonist. CHO RD-HGA16 hTAAR1, Fluo-8 calcium, beta-PEA response inhibition. inhibition, % at 3 µM. hit rate 46% among 2,400;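 active = inhibition above the run cutoff, the mean inhibition of all test compounds plus 3 SD, cut at about 49% in these data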;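 note: beta-PEA stimulus applied at its EC80; loss of beta-PEA calcium signal after compound pretreatment read as receptor desensitization; 0% = DMSO with beta-PEA at EC80 and 100% = DMSO alone without agonist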
# Ga16 antag count – nonselective Ga16 antagonist in TAAR1 agonist counter-screen; shares compounds with TAAR1 agonist; CHO-Ga16 ATP-induced calcium, Fluo-8 fluorescence; inhibition, % at 3 µM; hit rate 39% among 2,400; AID 651952;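 active = inhibition above the plate's mean compound inhibition plus 3 SD, computed per plate, cut at about 22% in these data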;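 note: 0% = EC80 ATP with DMSO and 100% = DMSO wells without ATP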
# * hit, by the source's call; · = no result given; ! = a repeat was not active.
SMILES,CHO parental Ca,TAAR1 agonist,TAAR1 antagonist,OX1R antag-1,GalR3 antag,OX1R antag-2,TAAR1 ag conf,Ga16 ag counter,TAAR1 desensitize,Ga16 antag count
CCc1cc(=O)oc2cc(C)cc(OC(C)C(=O)NC(Cc3c[nH]c4ccc(O)cc34)C(=O)O)c12 (configuration not stated),-7,2,-27,13,-6,4,·,·,·,·
CN1CCN(C(=O)Nc2cccc3ccccc23)CC1,2,1,3,10,-5,-3,·,·,·,·
CC1C(=O)N(Cc2cn(Cc3ccco3)nn2)CCS(=O)(=O)N1Cc1ccc(-c2ccccc2C(F)(F)F)cc1 (configuration not stated),·,-1,-18,·,-3,·,·,·,·,·
Cc1cccc(CC(C)NC(=O)c2cc(COc3ccc(F)cc3F)on2)n1 (configuration not stated),-7,88*,99*,0,-1,-7,9,5,14,7
O=C1NC(=S)N(C(=O)c2ccc(F)cc2)/C1=C/c1ccccc1,4,10,17,40,2,16,·,·,·,·
Cc1ccccc1NC(=O)CC1SC(=O)N(c2ccccc2)C1=O (configuration not stated),-22,50*,-7,22,-4,-26,17,2,14,11
CC1=C(C)CC(C(=O)NCCc2ccc(F)cc2)C(C(=O)O)C1 (configuration not stated),-7,73*,45,12,-12,-1,75*,3,27,-6
Cc1ccc(NC(=O)N2CCc3ccccc3C2)cc1,-6,68*,8,10,-2,-16,43*,1,5,1
COc1ccc(C(O)c2nc(-c3ccccc3C)cs2)cc1 (configuration not stated),·,5,4,·,-7,·,·,·,·,·
COc1ccc(C(C(=O)NCc2ccccc2)N(Cc2ccc3c(c2)OCO3)C(=O)c2cnccn2)cc1 (configuration not stated),-12,12,23,10,-14,-31,·,·,·,·
Cc1c(C)c2c(OCC(=O)NCc3ccccn3)cc3c(c2oc1=O)CCC(C)(C)O3,-21,2,33,15,-7,-45,·,·,·,·
CCOC(=O)/C(=C\C=C1/Sc2cc(OCC)c(OCC)cc2N1CC)C(C)=O,69*,121*,62*,9,-10,91*,167*,225*,80*,86*
COC(=O)[C@]12CCCCC=C1N(Cc1ccco1)C(=O)[C@H](CC(=O)NCc1cccs1)C2,·,4,-6,·,-6,·,·,·,·,·
COc1cc(N)c(Cl)cc1C(=O)OCC(=O)Nc1cccnc1Cl,-1,3,-10,10,-3,-7,·,·,·,·
O=C1Nc2ccccc2/C1=N/c1sc2c(c1C(=O)NCCc1ccccc1)CCCC2,-26,83*,71*,20,2,-9,50*,19*,27,22*
O=c1c2ccccc2c(C=Nc2cccc(O)c2)c(O)n1-c1ccc2c(c1)OCO2,0,62*,41,4,-5,1,82*,41*,67*,26*
Clc1ccc(Cn2ncc3c(N4CCCCC4)ncnc32)cc1,-20,48*,52*,15,-1,-12,45*,24*,38,24*
Cn1c(=O)c2[nH]c(Nc3ccccc3)nc2n(C)c1=O,-1,74*,33,3,-4,-16,71*,4,61*,8
O=C(Nc1ccncc1)Nc1cccc(F)c1,·,92*,46,·,-2,·,104*,12*,84*,17
COC(=O)c1ccccc1C(=O)N(c1ccccc1)c1ccccc1,-4,2,-26,9,-1,-8,·,·,·,·
COc1ccc(OC)c(NC(=O)c2cc(-c3ccc(F)cc3OC(C)C)n[nH]2)c1,·,3,41,·,-6,·,·,·,·,·
COc1ccc(NC(=O)/C(C#N)=C\c2ccc(N3CCOCC3)o2)cc1,47*,135*,76*,59*,-5,54*,49*,60*,65*,62*
Cc1ccc(-c2c(C(=O)N/N=C/c3ccco3)nnn2-c2nonc2N)cc1,-18,88*,-1,45,-1,-17,111*,79*,23,7
CCCCNC(=O)C1(C)CCCCN1Cc1ccccc1-c1ccccc1 (configuration not stated),·,13,19,·,-4,·,·,·,·,·
COc1ccc(C(CCNC(C)c2ccccc2)c2ccc(F)cc2)cc1 (configuration not stated),-1,51*,15,7,-10,1,66*,35*,38,34*
SMILES,CHO parental Ca,TAAR1 agonist,TAAR1 antagonist,OX1R antag-1,GalR3 antag,OX1R antag-2,TAAR1 ag conf,Ga16 ag counter,TAAR1 desensitize,Ga16 antag count
C=CCN1C(=O)/C(=C/c2ccc(OCC(=O)O)cc2)S/C1=N/c1nccs1,-16,8,-8,14,-6,-12,·,·,·,·
O=S(=O)(CCNCCc1ccccc1)NC1CCCCC1,·,42*,13,·,-2,·,60*,1,17,-2
CCOC(=O)[C@]12CCC=C1N(Cc1ccc3c(c1)OCO3)C(=O)[C@H](CC(=O)NCCc1ccccc1OC)C2,·,60*,38,·,-7,·,91*,3,76*,-2
O=C(CSc1nc2scc(-c3ccccc3)c2c(=O)[nH]1)NCCc1ccccc1,-2,64*,23,10,-1,-9,64*,9,33,15
CCCC(=NC(C)CC)C1=C(O)CC(c2ccccc2)CC1=O (configuration not stated),-25,58*,-1,-1,-11,-16,86*,56*,2,6
COc1ccc(C(=O)NNC(=S)NC(=O)c2ccc(Br)o2)cc1OC,-1,50*,11,20,-2,9,21,13*,12,9
O=C1N[C@@H](c2ccccc2)COC(=O)[C@H](Cc2ccc(F)cc2)C/C=C\C[C@H]1CC(=O)N(CCO)Cc1ccccc1,·,6,18,·,-8,·,·,·,·,·
CCc1nc2ccc(C(=O)N3CCN(C(=O)c4ccco4)CC3)cn2c1N(C)C(=O)Nc1ccccc1OC,·,-1,-16,·,-4,·,·,·,·,·
C=CCNC(=O)C1CCN(S(=O)(=O)c2ccc3ccccc3c2)CC1,1,1,-36,4,0,-4,·,·,·,·
COc1ccc(/C=C/C(=O)c2ccc([N+](=O)[O-])o2)cc1OC,-31,59*,42,67,-2,-44,47*,17*,49*,31*
C=CCn1c(O)c(CN2CCCCC2)c(C)c(C#N)c1=O,11,17,-26,18,5,-2,·,·,·,·

# Screening data from PubChem BioAssay.
